We go through 24 molecules from ChEMBL document CHEMBL1833791, “Synthesis and biological evaluation of α,β-unsaturated lactones as potent immunosuppressive agents” (Bioorg Med Chem Lett, 2011).

The subject of experiment [1] is Jurkat. In words: Immunosuppressive activity in human Jurkat T cells assessed as inhibition of PMA-induced IL-2 production at 10 uM after 13 hrs by ELISA relative to control. Type of experiment: functional. In a few lines:
(§1)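 Jurkat T lymphocytes at 1 × 10^6 cells/mL were given compound at 1 μM or 10 μM final, then stimulated with 5 nM ionomycin plus 500 nM PMA for 13 h at 37 °C. Cells were spun down and supernatant IL-2 was measured by sandwich ELISA (anti-human IL-2 capture, biotinylated anti-human IL-2 detection). Values are % inhibition versus DMSO negative control, from at least three experiments.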
(In general: An ELISA detects its analyte on a solid surface through an enzyme-linked reagent.)

For experiment [2], the system named is Jurkat. In words: Immunosuppressive activity in human Jurkat T cells assessed as inhibition of PMA-induced IL-2 production at 1 uM after 13 hrs by ELISA relative to control. It is filed as functional. The essentials:
as §1

The subject of experiment [3] is Jurkat. In words: Immunosuppressive activity in human Jurkat T cells assessed as inhibition of PMA-induced IL-2 production after 13 hrs by ELISA. Type of experiment: functional, cell-based.

Each structure is given as a SMILES string. Active and inactive are the calls of the source. No cut-off for these calls is given here.

For `O=C1C=CCC(c2ccco2)O1` (centres undefined), the inhibition (usually the change of the read-out against control, counted positive when it falls) at 10 µM in experiment [1] amounted to 21.7%. In addition, the inhibition entry in experiment [2] is “inactive”.

Regarding `O=C1C=CCC(c2ccsc2)O1` (centres undefined), the inhibition at 10 µM in experiment [1] was determined as 46.2%. Also, the inhibition entry in experiment [2] was “inactive”.

Take `O=C1C=CCC(c2ccccc2)O1` (centres undefined): the inhibition at 10 µM in experiment [1] was 82.6%. Also, the inhibition at 1 µM in experiment [2] worked out at 89.7%. For the same molecule, in experiment [3], the IC50 (in general, the concentration that inhibits the measured activity by half) is 166 nM.

As for `O=C1C=CCC(c2ccc3ccccc3c2)O1` (centres undefined), the inhibition at 10 µM in experiment [1] came out at 97.2%. In addition, the inhibition at 1 µM in experiment [2] was determined as 37.5%.

With `COc1ccc(C2CC=CC(=O)O2)cc1` (centres undefined), the inhibition at 10 µM in experiment [1] amounted to 87.2%. For the same molecule, the inhibition at 1 µM in experiment [2] came to 39.8%.

Take `COc1ccccc1C1CC=CC(=O)O1` (centres undefined): the inhibition at 10 µM in experiment [1] was found to be 89.2%. Besides, the inhibition at 1 µM in experiment [2] is 11%.

As for `Cc1ccc(C2CC=CC(=O)O2)cc1` (centres undefined), the inhibition at 10 µM in experiment [1] stood at 80.6%. In addition, the inhibition at 1 µM in experiment [2] was found to be 89%. Besides, the IC50 in experiment [3] came to 142 nM.

Consider `O=C1C=CCC(c2cccs2)O1` (centres undefined), for which the inhibition at 10 µM in experiment [1] is 59.6%. The inhibition entry in experiment [2] is “inactive”.

`O=C1C=CCC(CC23CC4CC(CC(C4)C2)C3)O1` (centres undefined): the inhibition at 10 µM in experiment [1] was found to be 100%. Moreover, the inhibition at 1 µM in experiment [2] was found to be 57.4%. Moreover, the IC50 in experiment [3] turned out to be 1570 nM.

Take `Cc1ccc(C2CC=CC(=O)O2)c2ccccc12` (centres undefined): the inhibition at 10 µM in experiment [1] came out at 100%. In experiment [2], the inhibition at 1 µM was found to be 57.4%.

`O=C1C=CCC(c2cccc3ccccc23)O1` (centres undefined): the inhibition at 10 µM in experiment [1] came to 100%. Further, the inhibition at 1 µM in experiment [2] turned out to be 72.5%.

Turning to `O=C1C=CCC(Cc2ccc3ccccc3c2)O1` (centres undefined), the inhibition at 10 µM in experiment [1] stood at 100%. For the same molecule, the inhibition at 1 µM in experiment [2] stood at 67.7%. Also, the concentration for half-maximal inhibition (IC50) in experiment [3] stood at 396 nM.

As for `O=C1C=CCC(c2ccoc2)O1` (centres undefined), the inhibition result in experiment [1] and in experiment [2] was “inactive” each time.

Regarding `O=C1C=CCC(c2ccc(OCc3ccccc3)cc2)O1` (centres undefined), the inhibition at 10 µM in experiment [1] stood at 98.9%. Moreover, the inhibition at 1 µM in experiment [2] is 28%.

Regarding `O=C1C=CCC(/C=C/c2ccccc2)O1` (centres undefined), the inhibition at 10 µM in experiment [1] was 90.1%. In addition, the inhibition at 1 µM in experiment [2] is 12.7%.

Regarding `O=C1C=CCC(c2cc3ccccc3o2)O1` (centres undefined), the inhibition at 10 µM in experiment [1] amounted to 100%. For the same molecule, the inhibition at 1 µM in experiment [2] is 100%. Further, in experiment [3], the IC50 amounted to 66.9 nM.

In the case of `O=C1C=CCC(c2csc3ccccc23)O1` (centres undefined), in experiment [1], the inhibition at 10 µM is 100%. For the same molecule, the inhibition at 1 µM in experiment [2] is 77.1%. Also, in experiment [3], the 50% inhibitory concentration (IC50) stood at 908 nM.

Consider `COc1cccc(C2CC=CC(=O)O2)c1` (centres undefined), for which the inhibition at 10 µM in experiment [1] was found to be 90.4%. Moreover, the inhibition entry in experiment [2] is “inactive”.

As to `Cc1ccc2ccccc2c1C1CC=CC(=O)O1` (centres undefined), in experiment [1], the inhibition at 10 µM is 75.5%. The inhibition at 1 µM in experiment [2] was determined as 6.4%.

For the molecule `O=C1C=CCC(c2ccnc3ccccc23)O1` (centres undefined), the inhibition at 10 µM in experiment [1] came out at 100%. Moreover, the inhibition at 1 µM in experiment [2] turned out to be 27.8%.

For `O=C1C=CCC(C(c2ccccc2)c2ccccc2)O1` (centres undefined), in experiment [1], the inhibition at 10 µM was 89.2%. Also, the inhibition at 1 µM in experiment [2] came out at 18.7%.

On to `Cc1cccc(C2CC=CC(=O)O2)c1` (centres undefined), for which, in experiment [1], the inhibition at 10 µM was 64.5%. Also, in experiment [2], the inhibition at 1 µM is 47.9%.

Turning to `O=C1C=CCC(c2cnc3ccccc3c2)O1` (centres undefined), the inhibition at 10 µM in experiment [1] was found to be 98.7%. For the same molecule, the inhibition at 1 µM in experiment [2] was 41.5%.

For the molecule `Cc1ccccc1C1CC=CC(=O)O1` (centres undefined), the inhibition at 10 µM in experiment [1] was found to be 86.1%. Also, the inhibition at 1 µM in experiment [2] worked out at 15.2%.
